{
  "source": "paper PMC6061410",
  "about": "(Clinical Drug Investigation, 2018)",
  "tested_on": "healthy young and healthy elderly subjects",
  "test": "Safety and tolerability",
  "assay_type": "in vivo, human",
  "summary_of_the_method": "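Adverse events were recorded by system organ class and preferred term in the treated set. This was 84 healthy young or elderly subjects randomised 3:1 to oral drug or placebo over 14 days, across seven ascending dose groups with a safety review before each escalation. Changes were assessed against the last pre-dose baseline measurement.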",
  "note": "“Also recorded” adds a separate entry of the source.",
  "data": [
    {"smiles": "C[C@@H](Oc1ccc(S(C)(=O)=O)cc1C(=O)N1C[C@@H]2C[C@]2(c2cc(C(F)(F)F)on2)C1)C(F)(F)F", "note": "[BI 425809]", "values": [
      {"measurement": "intensity of treatment-emergent AEs", "setting": "all dose groups", "value": "mild-to-moderate; also recorded: mild or moderate"},
      {"measurement": "intensity of eye disorders", "setting": "both age groups", "value": "mild"},
      {"measurement": "subjects who reported one or more AEs", "setting": "elderly subjects receiving the active drug", "value": 88.9, "unit": "%"},
      {"measurement": "subjects with drug-related AEs", "setting": "elderly subjects who received BI 425809", "value": 77.8, "unit": "%"},
      {"measurement": "Back pain", "setting": "elderly, 25 mg QD", "value": "1 (11.1) n (%)"},
      {"measurement": "Constipation", "setting": "elderly, 25 mg QD", "value": "0 (–) n (%)"},
      {"measurement": "Dizziness", "setting": "elderly, 25 mg QD", "value": "1 (11.1) n (%)"},
      {"measurement": "Eye disorders", "setting": "elderly, 25 mg QD", "value": "1 (11.1) n (%)"},
      {"measurement": "Folliculitis", "setting": "elderly, 25 mg QD", "value": "2 (22.2) n (%)"},
      {"measurement": "Gastrointestinal disorders", "setting": "elderly, 25 mg QD", "value": "6 (66.7) n (%)"},
      {"measurement": "General disorders and administration site conditions", "setting": "elderly, 25 mg QD", "value": "2 (22.2) n (%)"},
      {"measurement": "Hard faeces", "setting": "elderly, 25 mg QD", "value": "2 (22.2) n (%)"},
      {"measurement": "Headache", "setting": "elderly, 25 mg QD", "value": "1 (11.1) n (%)"},
      {"measurement": "Infections and infestations", "setting": "elderly, 25 mg QD", "value": "3 (33.3) n (%)"},
      {"measurement": "Injury, poisoning and procedural complications", "setting": "elderly, 25 mg QD", "value": "2 (22.2) n (%)"},
      {"measurement": "Musculoskeletal and connective tissue disorders", "setting": "elderly, 25 mg QD", "value": "1 (11.1) n (%)"},
      {"measurement": "Nasopharyngitis", "setting": "elderly, 25 mg QD", "value": "1 (11.1) n (%)"},
      {"measurement": "Nausea", "setting": "elderly, 25 mg QD", "value": "1 (11.1) n (%)"},
      {"measurement": "Nervous system disorder", "setting": "elderly, 25 mg QD", "value": "2 (22.2) n (%)"},
      {"measurement": "Psychiatric disorders", "setting": "elderly, 25 mg QD", "value": "2 (22.2) n (%)"},
      {"measurement": "Subjects with AEs leading to study discontinuation", "setting": "elderly, 25 mg QD", "value": "0 (–) n (%)"},
      {"measurement": "Subjects with investigator-defined drug-related AEs", "setting": "elderly, 25 mg QD", "value": "6 (66.7) n (%)"},
      {"measurement": "Total with AEs", "setting": "elderly, 25 mg QD", "value": "8 (88.9) n (%)"},
      {"measurement": "Venepuncture site haematoma", "setting": "elderly, 25 mg QD", "value": "1 (11.1) n (%)"},
      {"measurement": "Vomiting", "setting": "elderly, 25 mg QD", "value": "1 (11.1) n (%)"},
      {"measurement": "Back pain", "setting": "elderly, 50 mg QD", "value": "1 (11.1) n (%)"},
      {"measurement": "Constipation", "setting": "elderly, 50 mg QD", "value": "4 (44.4) n (%)"},
      {"measurement": "Dizziness", "setting": "elderly, 50 mg QD", "value": "2 (22.2) n (%)"},
      {"measurement": "Eye disorders", "setting": "elderly, 50 mg QD", "value": "1 (11.1) n (%)"},
      {"measurement": "Folliculitis", "setting": "elderly, 50 mg QD", "value": "1 (11.1) n (%)"},
      {"measurement": "Gastrointestinal disorders", "setting": "elderly, 50 mg QD", "value": "5 (55.6) n (%)"},
      {"measurement": "General disorders and administration site conditions", "setting": "elderly, 50 mg QD", "value": "4 (44.4) n (%)"},
      {"measurement": "Hard faeces", "setting": "elderly, 50 mg QD", "value": "0 (–) n (%)"},
      {"measurement": "Headache", "setting": "elderly, 50 mg QD", "value": "1 (11.1) n (%)"},
      {"measurement": "Infections and infestations", "setting": "elderly, 50 mg QD", "value": "3 (33.3) n (%)"},
      {"measurement": "Injury, poisoning and procedural complications", "setting": "elderly, 50 mg QD", "value": "0 (–) n (%)"},
      {"measurement": "Musculoskeletal and connective tissue disorders", "setting": "elderly, 50 mg QD", "value": "2 (22.2) n (%)"},
      {"measurement": "Nasopharyngitis", "setting": "elderly, 50 mg QD", "value": "1 (11.1) n (%)"},
      {"measurement": "Nausea", "setting": "elderly, 50 mg QD", "value": "1 (11.1) n (%)"},
      {"measurement": "Nervous system disorder", "setting": "elderly, 50 mg QD", "value": "3 (33.3) n (%)"},
      {"measurement": "Psychiatric disorders", "setting": "elderly, 50 mg QD", "value": "2 (22.2) n (%)"},
      {"measurement": "Subjects with AEs leading to study discontinuation", "setting": "elderly, 50 mg QD", "value": "1 (11.1) n (%)"},
      {"measurement": "Subjects with investigator-defined drug-related AEs", "setting": "elderly, 50 mg QD", "value": "8 (88.9) n (%)"},
      {"measurement": "Total with AEs", "setting": "elderly, 50 mg QD", "value": "8 (88.9) n (%)"},
      {"measurement": "Venepuncture site haematoma", "setting": "elderly, 50 mg QD", "value": "4 (44.4) n (%)"},
      {"measurement": "Vomiting", "setting": "elderly, 50 mg QD", "value": "1 (11.1) n (%)"},
      {"measurement": "Back pain", "setting": "elderly, Total BI n = 18", "value": "2 (11.1) n (%)"},
      {"measurement": "Constipation", "setting": "elderly, Total BI n = 18", "value": "4 (22.2) n (%)"},
      {"measurement": "Dizziness", "setting": "elderly, Total BI n = 18", "value": "3 (16.7) n (%)"},
      {"measurement": "Eye disorders", "setting": "elderly, Total BI n = 18", "value": "2 (11.1) n (%)"},
      {"measurement": "Folliculitis", "setting": "elderly, Total BI n = 18", "value": "3 (16.7) n (%)"},
      {"measurement": "Gastrointestinal disorders", "setting": "elderly, Total BI n = 18", "value": "11 (61.1) n (%)"},
      {"measurement": "General disorders and administration site conditions", "setting": "elderly, Total BI n = 18", "value": "6 (33.3) n (%)"},
      {"measurement": "Hard faeces", "setting": "elderly, Total BI n = 18", "value": "2 (11.1) n (%)"},
      {"measurement": "Headache", "setting": "elderly, Total BI n = 18", "value": "2 (11.1) n (%)"},
      {"measurement": "Infections and infestations", "setting": "elderly, Total BI n = 18", "value": "6 (33.3) n (%)"},
      {"measurement": "Injury, poisoning and procedural complications", "setting": "elderly, Total BI n = 18", "value": "2 (11.1) n (%)"},
      {"measurement": "Musculoskeletal and connective tissue disorders", "setting": "elderly, Total BI n = 18", "value": "3 (16.7) n (%)"},
      {"measurement": "Nasopharyngitis", "setting": "elderly, Total BI n = 18", "value": "2 (11.1) n (%)"},
      {"measurement": "Nausea", "setting": "elderly, Total BI n = 18", "value": "2 (11.1) n (%)"},
      {"measurement": "Nervous system disorder", "setting": "elderly, Total BI n = 18", "value": "5 (27.8) n (%)"},
      {"measurement": "Psychiatric disorders", "setting": "elderly, Total BI n = 18", "value": "4 (22.2) n (%)"},
      {"measurement": "Subjects with AEs leading to study discontinuation", "setting": "elderly, Total BI n = 18", "value": "1 (5.6) n (%)"},
      {"measurement": "Subjects with investigator-defined drug-related AEs", "setting": "elderly, Total BI n = 18", "value": "14 (77.8) n (%)"},
      {"measurement": "Total with AEs", "setting": "elderly, Total BI n = 18", "value": "16 (88.9) n (%)"},
      {"measurement": "Vomiting", "setting": "elderly, Total BI n = 18", "value": "2 (11.1) n (%)"},
      {"measurement": "dose dependency of AEs", "setting": "frequency of subjects with drug-related AE across treatment groups", "value": "no dose dependency was observed; also recorded: not dose dependent"},
      {"measurement": "tolerability", "setting": "multiple doses 10–75 mg QD or 75 mg BID (young), 25 or 50 mg QD (elderly)", "value": "generally well tolerated"},
      {"measurement": "serious AEs", "setting": "part 1, all dose groups", "value": "no serious adverse events occurred; also recorded: no serious AEs were reported"},
      {"measurement": "subjects who experienced one or more AEs", "setting": "young subjects, part 1, active-treatment arm", "value": 66.7, "unit": "%"},
      {"measurement": "subjects with drug-related AEs", "setting": "young subjects, part 1, receiving BI 425809", "value": 60.0, "unit": "%"},
      {"measurement": "Dizziness", "setting": "young, part 1, 10 mg QD", "value": "1 (11.1) n (%)"},
      {"measurement": "Eye disorders", "setting": "young, part 1, 10 mg QD", "value": "0 (–) n (%)"},
      {"measurement": "Gastrointestinal disorders", "setting": "young, part 1, 10 mg QD", "value": "0 (–) n (%)"},
      {"measurement": "General disorders and administration site conditions", "setting": "young, part 1, 10 mg QD", "value": "0 (–) n (%)"},
      {"measurement": "Headache", "setting": "young, part 1, 10 mg QD", "value": "3 (33.3) n (%)"},
      {"measurement": "Infections and infestations", "setting": "young, part 1, 10 mg QD", "value": "1 (11.1) n (%)"},
      {"measurement": "Insomnia", "setting": "young, part 1, 10 mg QD", "value": "0 (–) n (%)"},
      {"measurement": "Musculoskeletal and connective tissue disorders", "setting": "young, part 1, 10 mg QD", "value": "1 (11.1) n (%)"},
      {"measurement": "Nasopharyngitis", "setting": "young, part 1, 10 mg QD", "value": "0 (–) n (%)"},
      {"measurement": "Nervous system disorder", "setting": "young, part 1, 10 mg QD", "value": "4 (44.4) n (%)"},
      {"measurement": "Ocular discomfort", "setting": "young, part 1, 10 mg QD", "value": "0 (–) n (%)"},
      {"measurement": "Psychiatric disorders", "setting": "young, part 1, 10 mg QD", "value": "0 (–) n (%)"},
      {"measurement": "Subjects with AEs leading to study discontinuation", "setting": "young, part 1, 10 mg QD", "value": "0 (–) n (%)"},
      {"measurement": "Subjects with investigator-defined drug-related AEs", "setting": "young, part 1, 10 mg QD", "value": "4 (44.4) n (%)"},
      {"measurement": "Total with AEs", "setting": "young, part 1, 10 mg QD", "value": "5 (55.6) n (%)"},
      {"measurement": "Vision blurred", "setting": "young, part 1, 10 mg QD", "value": "0 (–) n (%)"},
      {"measurement": "Dizziness", "setting": "young, part 1, 25 mg QD", "value": "0 (–) n (%)"},
      {"measurement": "Eye disorders", "setting": "young, part 1, 25 mg QD", "value": "2 (22.2) n (%)"}
    ]}
  ]
}
